One may read the IC50 as the concentration needed to halve the response being measured.

Consider 23 molecules from ChEMBL document CHEMBL3877306, “Triazole Ureas Act as Diacylglycerol Lipase Inhibitors and Prevent Fasting-Induced Refeeding” (J Med Chem, 2017).

Molecules are shown by their SMILES.

In assay [1] the target is T1, Diacylglycerol lipase-alpha (Homo sapiens, UniProt Q9Y4D2).
T1 sequence (Q9Y4D2 whole entry): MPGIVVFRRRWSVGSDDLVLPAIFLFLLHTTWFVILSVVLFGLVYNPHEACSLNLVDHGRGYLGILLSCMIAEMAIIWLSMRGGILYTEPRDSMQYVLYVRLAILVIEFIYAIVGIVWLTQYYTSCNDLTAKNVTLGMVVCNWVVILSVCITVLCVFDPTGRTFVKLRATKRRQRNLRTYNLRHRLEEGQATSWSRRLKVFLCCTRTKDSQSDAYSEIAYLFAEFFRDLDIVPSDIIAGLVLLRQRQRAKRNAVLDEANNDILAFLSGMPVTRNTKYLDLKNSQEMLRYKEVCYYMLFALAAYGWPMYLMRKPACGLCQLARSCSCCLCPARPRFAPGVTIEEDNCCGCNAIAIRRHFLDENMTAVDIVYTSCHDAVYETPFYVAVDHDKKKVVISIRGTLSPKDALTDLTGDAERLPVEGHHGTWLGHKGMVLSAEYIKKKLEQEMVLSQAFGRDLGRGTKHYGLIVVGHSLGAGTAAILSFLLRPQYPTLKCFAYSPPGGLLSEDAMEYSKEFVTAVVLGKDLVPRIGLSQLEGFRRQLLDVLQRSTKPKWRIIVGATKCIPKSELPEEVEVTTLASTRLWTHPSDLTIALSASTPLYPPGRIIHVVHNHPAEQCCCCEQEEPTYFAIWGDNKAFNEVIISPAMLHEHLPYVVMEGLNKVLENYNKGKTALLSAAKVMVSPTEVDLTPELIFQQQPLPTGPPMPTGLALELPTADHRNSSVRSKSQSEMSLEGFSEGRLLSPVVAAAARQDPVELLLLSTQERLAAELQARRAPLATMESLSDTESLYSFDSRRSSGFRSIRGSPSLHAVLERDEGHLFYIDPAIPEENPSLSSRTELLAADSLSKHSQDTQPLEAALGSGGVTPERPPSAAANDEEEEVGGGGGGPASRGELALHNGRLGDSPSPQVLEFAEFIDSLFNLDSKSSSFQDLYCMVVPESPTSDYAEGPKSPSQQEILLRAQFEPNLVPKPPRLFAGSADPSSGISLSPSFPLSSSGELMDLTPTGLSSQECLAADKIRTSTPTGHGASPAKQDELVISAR
In words: Inhibition of full length recombinant human DAGLalpha expressed in HEK293T cell membranes using PNP butyrate as substrate by colorimetric assay. Further details: species or system HEK-293T. In outline:
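Membranes from HEK293T cells transiently transfected with human DAGLα (PEI transfection, harvested at 72 h), used at 0.05 µg/µL final protein in 50 mM HEPES pH 7.2. Activity was read colorimetrically from para-nitrophenylbutyrate hydrolysis. n = 4, mean ± SEM.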

The target of assay [2] is T2, Monoacylglycerol lipase ABHD6 (Homo sapiens, UniProt Q9BV23).
T2 sequence (Q9BV23 whole entry): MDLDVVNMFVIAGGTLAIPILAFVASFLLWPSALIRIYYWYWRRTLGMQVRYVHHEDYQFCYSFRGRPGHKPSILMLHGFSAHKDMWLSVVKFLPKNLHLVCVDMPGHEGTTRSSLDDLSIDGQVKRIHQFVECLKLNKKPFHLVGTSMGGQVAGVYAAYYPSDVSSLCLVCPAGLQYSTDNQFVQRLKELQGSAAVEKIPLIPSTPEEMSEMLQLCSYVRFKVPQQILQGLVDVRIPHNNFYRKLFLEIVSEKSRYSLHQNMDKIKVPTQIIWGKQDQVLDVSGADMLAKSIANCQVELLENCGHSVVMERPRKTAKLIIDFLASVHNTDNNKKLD
Nature of the assay: Inhibition of human ABHD6 using 2-AG as natural substrate by fluorescence based assay. In outline:
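Coupled fluorescence assay: 2-AG hydrolysis detected via glycerol kinase, glycerol-3-phosphate oxidase and HRP (0.2 U/mL each), 0.125 mM ATP and 10 µM Amplifu Red. Conditions: 25 µM 2-AG, 0.5% acetonitrile, 5% DMSO, ABHD6 membrane protein 40 µg/mL final. n = 4.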

Assay [3] deals with T3, Monoacylglycerol lipase ABHD6 (Mus musculus, UniProt Q8R2Y0).
T3 sequence (Q8R2Y0 whole entry): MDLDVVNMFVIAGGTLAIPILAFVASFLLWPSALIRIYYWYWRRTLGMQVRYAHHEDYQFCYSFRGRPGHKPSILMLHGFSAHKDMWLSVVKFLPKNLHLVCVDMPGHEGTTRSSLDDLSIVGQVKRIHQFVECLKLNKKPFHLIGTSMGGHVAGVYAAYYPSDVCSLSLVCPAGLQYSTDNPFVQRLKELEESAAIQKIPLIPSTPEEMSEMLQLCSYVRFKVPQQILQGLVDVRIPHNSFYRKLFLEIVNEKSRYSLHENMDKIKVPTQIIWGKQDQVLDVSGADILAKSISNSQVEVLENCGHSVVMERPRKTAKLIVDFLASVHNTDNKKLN
In words: Inhibition of MB064 probe binding to ABHD6 in mouse brain membrane proteome preincubated for 30 mins followed by MB064 probe addition measured after 20 mins by gel-based competitive activity based protein profiling assay. In kind it is cell membranes. The method, boiled down: (§1)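 Mouse brain membrane proteome (2 mg/mL) preincubated with inhibitor or DMSO vehicle for 30 min at r.t., then labelled with MB064 at 250 nM final for 20 min at r.t. and quenched in Laemmli buffer. Fluorescent bands were quantified against vehicle set to 100%, and IC50 was taken from a variable-slope log(inhibitor) vs normalized response fit. n = 3.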

For assay [4], the species on record is Mus musculus. Nature of the assay: Selectivity ratio of IC50 for ABHD6 in mouse brain membrane proteome to IC50 for DAGLalpha in mouse brain membrane proteome. The format is cell membranes. In outline:
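Ratio of DAGLα and ABHD6 […] values, both from competitive gel ABPP in mouse brain membrane proteome. Inhibitor was preincubated 30 min at r.t., then MB064 (250 nM final) was added for 20 min. Band intensities were normalized to vehicle and fitted with a variable-slope curve. n = 3.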

Assay [5] deals with T4, Diacylglycerol lipase-alpha (Mus musculus, UniProt Q6WQJ1).
T4 sequence (Q6WQJ1 whole entry): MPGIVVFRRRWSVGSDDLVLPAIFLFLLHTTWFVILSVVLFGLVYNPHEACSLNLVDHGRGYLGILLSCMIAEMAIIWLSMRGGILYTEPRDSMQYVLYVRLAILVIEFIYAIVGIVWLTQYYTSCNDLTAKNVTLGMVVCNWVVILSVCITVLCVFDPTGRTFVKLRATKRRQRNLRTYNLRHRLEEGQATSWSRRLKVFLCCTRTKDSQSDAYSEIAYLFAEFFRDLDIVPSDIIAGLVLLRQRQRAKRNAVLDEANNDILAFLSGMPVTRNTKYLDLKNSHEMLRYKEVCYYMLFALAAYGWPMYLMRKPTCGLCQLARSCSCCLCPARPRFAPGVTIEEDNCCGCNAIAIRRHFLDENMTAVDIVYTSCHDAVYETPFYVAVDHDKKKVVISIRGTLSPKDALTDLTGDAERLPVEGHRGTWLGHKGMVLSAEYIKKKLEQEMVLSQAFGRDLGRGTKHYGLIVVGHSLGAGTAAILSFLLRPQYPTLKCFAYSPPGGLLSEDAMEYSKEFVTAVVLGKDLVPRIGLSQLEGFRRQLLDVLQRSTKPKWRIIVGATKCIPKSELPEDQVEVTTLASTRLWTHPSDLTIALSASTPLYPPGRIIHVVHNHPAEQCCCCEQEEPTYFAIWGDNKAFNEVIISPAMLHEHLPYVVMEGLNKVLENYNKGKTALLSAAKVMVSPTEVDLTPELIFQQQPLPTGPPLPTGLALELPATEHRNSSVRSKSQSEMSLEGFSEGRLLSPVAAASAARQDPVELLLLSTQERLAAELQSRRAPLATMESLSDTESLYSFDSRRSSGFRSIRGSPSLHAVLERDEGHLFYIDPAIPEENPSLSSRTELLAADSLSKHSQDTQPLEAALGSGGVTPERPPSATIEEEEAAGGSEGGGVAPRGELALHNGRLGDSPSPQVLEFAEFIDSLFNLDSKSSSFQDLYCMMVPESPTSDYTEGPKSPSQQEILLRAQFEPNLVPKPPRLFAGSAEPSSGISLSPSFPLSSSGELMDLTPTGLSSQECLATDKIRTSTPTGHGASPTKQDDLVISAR
Nature of the assay: (§2) Inhibition of MB064 probe binding to DAGLalpha in mouse brain membrane proteome preincubated for 30 mins followed by MB064 probe addition measured after 20 mins by gel-based competitive activity based protein profiling assay. In kind it is cell membranes. In outline: as §1

Assay [6] addresses T5, Diacylglycerol lipase-alpha (Mus musculus) (UniProt Q6WQJ1).
T5 sequence (whole entry): T4 sequence (Q6WQJ1 whole entry)
The assay is described as §2. In kind it is cell membranes. The method, boiled down:
as §1

Consider `O=C(N1C[C@@H](O)C=C[C@@H]1Cc1ccccc1)n1ncc(C(O)(c2ccc(F)cc2)c2ccc(F)cc2)n1`, for which the IC50 was 20 nM in assay [1] and 251 nM in assay [2].

On to `CO[C@@H]1CC[C@H](Cc2ccccc2)N(C(=O)n2ncc(C(O)(c3ccc(F)cc3)c3ccc(F)cc3)n2)C1`, for which the concentration for half-maximal inhibition (IC50) in assay [1] is 0.794 nM; in assay [2], 50.1 nM; in assay [3] it was 50.1 nM; in assay [5] it was 2 nM. For the same molecule, the Ratio IC50 in assay [4] amounted to 25. Moreover, in assay [6], the inhibition result is “Dose-dependent effect”.

Regarding `O=C(N1C[C@H](OCC2CC2)CC[C@@H]1Cc1ccccc1)n1ncc(C(O)(c2ccc(F)cc2)c2ccc(F)cc2)n1`, the concentration for half-maximal inhibition (IC50) in assay [1] was 0.631 nM; in assay [2], 39.8 nM; in assay [3] it was 316 nM; in assay [5], 2 nM. The Ratio IC50 in assay [4] was 160. In assay [6], the inhibition result was “Dose-dependent effect”.

On to `O=C(N1CCCCC1COc1ccccc1)n1ncc(C(O)(c2ccc(F)cc2)c2ccc(F)cc2)n1` (stereo not given), for which the IC50 was 5.01 nM in assay [1] and 200 nM in assay [2].

In the case of `O=C(N1CCCCC1Cc1ccccc1)n1ncc(C(O)(c2ccc(F)cc2)c2ccc(F)cc2)n1` (stereo not given), the IC50 is 1 nM in assay [1] and 25.1 nM in assay [2].

Regarding `O=C(N1CCCCC1Cc1ccccc1)n1ncc(C(O)(C2CCCCC2)C2CCCCC2)n1` (stereo not given), the IC50 in assay [1] is 100 nM; in assay [2], 7940 nM.

Turning to `CC(C)(O)c1cnn(C(=O)N2CCCCC2Cc2ccccc2)n1` (stereo not given), the half-maximal inhibitory concentration (IC50) was 5010 nM in assay [1] and over 10000 nM in assay [2].

`O=C(N1CCCCC1COc1ccccc1)n1ncc(C(O)(c2ccccc2)c2ccccc2)n1` (stereo not given): the half-inhibitory concentration (IC50) in assay [1] is 7.94 nM; in assay [2], 158 nM.

As for `O=C(N1CCCCC1Cc1ccccc1)n1ncc(C(O)(c2ccccn2)c2ccccn2)n1` (stereo not given), the values for the IC50 in assay [1] and in assay [2] were 158 nM and 3160 nM, respectively.

Take `O=C(N1C[C@@H](O)CC[C@@H]1Cc1ccccc1)n1ncc(C(O)(c2ccc(F)cc2)c2ccc(F)cc2)n1`: the IC50 in assay [1] was 6310 nM; in assay [2], 200 nM.

For `COc1cccc(CC2CCCCN2C(=O)n2ncc(C(O)(c3ccc(F)cc3)c3ccc(F)cc3)n2)c1` (stereo not given), the values for the IC50 in assay [1] and in assay [2] were 3.16 nM and 158 nM, respectively.

Turning to `COC(c1ccc(F)cc1)(c1ccc(F)cc1)c1cnn(C(=O)N2CCCCC2Cc2ccccc2)n1` (stereo not given), the IC50 in assay [1] was 12.6 nM; in assay [2], over 10000 nM.

Take `COc1ccc(CC2CCCCN2C(=O)n2ncc(C(O)(c3ccc(F)cc3)c3ccc(F)cc3)n2)cc1` (stereo not given): the concentration for half-maximal inhibition (IC50) in assay [1] is 5.01 nM; in assay [2], 251 nM.

With `O=C(N1CCCCC1COc1ccc(F)cc1)n1ncc(C(O)(c2ccccc2)c2ccccc2)n1` (stereo not given), the results for the half-inhibitory concentration (IC50) in assay [1] and in assay [2] were 6.31 nM and 251 nM, respectively.

For `O=C(N1C[C@H](O)C=C[C@@H]1Cc1ccccc1)n1ncc(C(O)(c2ccc(F)cc2)c2ccc(F)cc2)n1`, the IC50 was 12.6 nM in assay [1] and 39.8 nM in assay [2].

With `O=C(N1CCCCC1Cc1ccccc1)n1ncc(C2(O)CCCCC2)n1` (stereo not given), the IC50 is 1580 nM in assay [1] and 3160 nM in assay [2].

For the molecule `O=C(N1C[C@@H](OCC2CC2)CC[C@@H]1Cc1ccccc1)n1ncc(C(O)(c2ccc(F)cc2)c2ccc(F)cc2)n1`, the IC50 is 20 nM in assay [1], 2510 nM in assay [2], over 10000 nM in assay [3] and 79.4 nM in assay [5]. In addition, the Ratio IC50 in assay [4] was 145. In assay [6], the inhibition entry was “Dose-dependent effect”.

On to `O=C(N1CCCC[C@@H]1Cc1ccccc1)n1ncc(C(O)(c2ccc(F)cc2)c2ccc(F)cc2)n1`, for which the half-inhibitory concentration (IC50) in assay [1] was 0.794 nM.

Take `CCC1CCCCN1C(=O)n1ncc(-c2ccc(-c3ccccc3)cc2)n1` (stereo not given): the half-inhibitory concentration (IC50) in assay [1] is 3980 nM.

Consider `O=C(N1C[C@H](O)CC[C@@H]1Cc1ccccc1)n1ncc(C(O)(c2ccc(F)cc2)c2ccc(F)cc2)n1`, for which the concentration for half-maximal inhibition (IC50) in assay [1] is 20 nM; in assay [2] it was 158 nM.

Regarding `CC(O)(c1ccccc1)c1cnn(C(=O)N2CCCCC2Cc2ccccc2)n1` (stereo not given), the IC50 in assay [1] is 398 nM; in assay [2] it was 3160 nM.

As to `CO[C@H]1CC[C@H](Cc2ccccc2)N(C(=O)n2ncc(C(O)(c3ccc(F)cc3)c3ccc(F)cc3)n2)C1`, the IC50 in assay [1] is 7.94 nM; in assay [2], 126 nM; in assay [3], 398 nM; in assay [5] it was 79.4 nM. For the same molecule, in assay [4], the Ratio IC50 is 5. Also, the inhibition entry in assay [6] is “Dose-dependent effect”.

Turning to `O=C(N1CCCCC1COc1ccc(F)cc1)n1ncc(C(O)(c2ccc(F)cc2)c2ccc(F)cc2)n1` (stereo not given), the IC50 is 5.01 nM in assay [1] and 200 nM in assay [2].
